Measurements reported in PMC9150435 (Nature, 2021).
Residue numbers refer to the chain shown, from its start.

Legend:
MRGPRX2 mutants [1] = molecular target: T1, MRGPRX2 mutants (Homo sapiens, UniProt Q96LB1, I135A); experiment: BRET2 Gi1 activation, MRGPRX2 mutants; type: cell-based; conditions: MRGPRX2 I135(ICL2)A
T1 sequence (Q96LB1 1-330 I135A): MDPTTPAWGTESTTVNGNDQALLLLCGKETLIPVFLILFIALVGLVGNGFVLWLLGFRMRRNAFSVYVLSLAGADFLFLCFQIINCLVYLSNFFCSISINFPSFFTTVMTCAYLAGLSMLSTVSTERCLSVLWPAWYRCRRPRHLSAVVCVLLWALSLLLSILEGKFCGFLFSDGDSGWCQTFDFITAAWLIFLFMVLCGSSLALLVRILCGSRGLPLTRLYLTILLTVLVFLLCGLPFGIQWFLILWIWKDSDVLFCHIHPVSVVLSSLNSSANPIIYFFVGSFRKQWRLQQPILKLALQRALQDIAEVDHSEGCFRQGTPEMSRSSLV

MRGPRX2 mutants [2] = experiment: BRET2 Gi1 activation, MRGPRX2 mutants; type: cell-based, human; conditions: MRGPRX2 R214A, L216A
MRGPRX2 mutants [3] = molecular target: T1, MRGPRX2 mutants; experiment: BRET2 Gq activation, MRGPRX2 mutants; type: cell-based; conditions: MRGPRX2 I135(ICL2)A
MRGPRX2 mutants [4] = experiment: BRET2 Gq activation, MRGPRX2 mutants; type: cell-based, human
MRGPRX4 [5] = molecular target: MRGPRX4 (Homo sapiens, UniProt Q96LA9); experiment: FLIPR Ca2+ assay, agonist mode, MRGPRX4 stable cells; type: cell-based; conditions: read-out: EC50, MRGPRX4 agonist
Sequence of MRGPRX4 (Homo sapiens, UniProt Q96LA9) (Q96LA9 whole entry): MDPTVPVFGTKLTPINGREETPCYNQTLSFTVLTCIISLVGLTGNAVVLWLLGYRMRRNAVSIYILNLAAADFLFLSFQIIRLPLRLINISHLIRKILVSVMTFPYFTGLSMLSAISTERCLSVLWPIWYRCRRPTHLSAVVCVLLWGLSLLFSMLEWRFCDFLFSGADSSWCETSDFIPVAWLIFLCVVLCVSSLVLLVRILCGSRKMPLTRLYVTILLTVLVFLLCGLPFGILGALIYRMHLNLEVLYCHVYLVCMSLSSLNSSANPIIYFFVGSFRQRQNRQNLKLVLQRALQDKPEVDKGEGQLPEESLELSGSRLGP

[6] = system: Kir6.2/SUR1 potassium channel; experiment: Whole-cell electrophysiology, Kir6.2/SUR1 current inhibition in HEK293 cells; type: cell-based, human
MRGPRX4 Leu83Ser = MRGPRX4 Leu83Ser (Homo sapiens, UniProt Q96LA9, L83S); experiment: Agonist potency at MRGPRX4 Leu83Ser variant; type: cell-based
Sequence of MRGPRX4 Leu83Ser (Q96LA9 whole entry L83S): as the sequence (Q96LA9 whole entry) above, with L83S counted along it

320 GPCRs = experiment: PRESTO-Tango GPCRome screening; type: cell-based; conditions: 3 μM
How it was run: (§1)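 HTLA cells in DMEM + 1% dialyzed FBS were PEI-transfected in-plate with PRESTO-Tango receptor DNA (17 ng/well). After overnight culture, test compound at 3 μM final was added for 18–20 h without medium change. Luminescence read 20 min after Bright-Glo. Assay control: D2 receptor with 0.1 mM quinpirole. Output is fold over basal RLU (n=4 technical replicates); receptors exceeding 3-fold basal were repeated as full dose–response.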

MRGPRX4 mutants [7] = experiment: BRET2 Gq activation, MRGPRX4 mutants; type: cell-based, human; conditions: MRGPRX4 pocket mutants
MRGPRX4 mutants [8] = molecular target: MRGPRX4 mutants (Homo sapiens, UniProt Q96LA9, Y130A); experiment: BRET2 Gq activation, MRGPRX4 mutants; type: cell-based; conditions: MRGPRX4 Y130(ICL2)A
Sequence of MRGPRX4 mutants (Homo sapiens, UniProt Q96LA9, Y130A) (Q96LA9 whole entry Y130A): as the sequence (Q96LA9 whole entry) above, with Y130A counted along it

MRGPRX1 = MRGPRX1 (Homo sapiens, UniProt Q96LB2); experiment: PRESTO-Tango single-point and concentration-response assay at MRGPRX1; type: cell-based
Sequence of MRGPRX1 (Q96LB2 whole entry): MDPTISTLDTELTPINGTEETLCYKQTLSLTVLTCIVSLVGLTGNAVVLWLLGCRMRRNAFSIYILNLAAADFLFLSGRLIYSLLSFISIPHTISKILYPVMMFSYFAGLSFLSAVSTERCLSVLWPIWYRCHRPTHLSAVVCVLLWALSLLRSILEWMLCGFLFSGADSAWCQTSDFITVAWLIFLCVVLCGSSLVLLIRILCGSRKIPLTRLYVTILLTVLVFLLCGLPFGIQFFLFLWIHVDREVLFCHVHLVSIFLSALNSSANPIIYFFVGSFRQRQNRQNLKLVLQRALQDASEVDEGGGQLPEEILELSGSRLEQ
How it was run: as §1

MRGPRX4 [9] = conditions: previously identified; cited from earlier work
MRGPRX2 mutants [10] = molecular target: T2, MRGPRX2 mutants (Homo sapiens, UniProt Q96LB1, F170A); experiment: BRET2 Gq activation, MRGPRX2 mutants; type: cell-based; conditions: MRGPRX2 F170(ECL2)A
T2 sequence (Q96LB1 1-330 F170A): T1 sequence (Q96LB1 1-330 I135A) with A135I, F170A

MRGPRX2 mutants [11] = molecular target: T3, MRGPRX2 mutants (Homo sapiens, UniProt Q96LB1, W243A); experiment: BRET2 Gq activation, MRGPRX2 mutants; type: cell-based; conditions: MRGPRX2 W243A
T3 sequence (Q96LB1 1-330 W243A): T1 sequence (Q96LB1 1-330 I135A) with A135I, W243A

CN(C)[C@@H]1CCN(c2cc(-c3ccccc3)nc3ccnn23)C1 [(R)-ZINC-3573]
effect of I135A mutation on stimulated Gi1 activation (MRGPRX2 mutants [1]): attenuate | effect of ICL3 mutations R214A and L216A on stimulated Gi1 activation (MRGPRX2 mutants [2]): impairs | effect of I135A mutation on stimulated Gq activation (MRGPRX2 mutants [3]): greatly reduced | effect of D184A and E164A substitutions on agonist stimulated Gq activation (MRGPRX2 mutants [4]; MRGPRX2 D184A, E164A): impaired the efficacy | effect of most alanine mutations in the (R)-ZINC-3573 pocket (MRGPRX2 mutants [4]; MRGPRX2 pocket alanine mutants): greatly reduced the efficacy

C[C@]12CC3CC(C(=O)N[C@H](Cc4ccccc4)C(=O)O)(C1)C[C@@](C)(C3)C2 [MS47134]
EC50 (MRGPRX4 [5]): 150 nM | selectivity over Kir6.2/SUR1 channel compared to nateglinide [6]: higher selectivity | improved selectivity for MRGPRX4 over the Kir6.2/SUR1 potassium channel ([6]; MRGPRX4 FLIPR vs Kir6.2/SUR1 current inhibition): 47 fold | effect of Leu83Ser mutation on agonist potency (MRGPRX4 Leu83Ser): greatly attenuated the potency | off-target agonist or antagonist activity across GPCRome (320 GPCRs): activity only at MRGPRX4 and MRGPRX1 | effect of most mutations surrounding MS47134 on potency (MRGPRX4 mutants [7]): greatly affected its potency | effect of Y130A mutation on agonist potency (MRGPRX4 mutants [8]): reduced the agonist potency | activity against MRGPRX1 in concentration-response assay (MRGPRX1; full dose-response repeat): not replicated | activity at MRGPRX1, fold of basal levels of relative luminescence units (MRGPRX1; single-point assay, 3 μM): more than 3 fold

CC(C)[C@H]1CC[C@H](C(=O)N[C@H](Cc2ccccc2)C(=O)O)CC1 [nateglinide]
effect of Leu83Ser mutation on agonist potency (MRGPRX4 Leu83Ser): greatly attenuated the potency | MRGPRX4 agonist potency (MRGPRX4 [9]): low micromolar agonist

cortistatin-14 (PCKNFFWKTFSSCK)
effect of I135A mutation on stimulated Gi1 activation (MRGPRX2 mutants [1]): attenuate | effect of ICL3 mutations R214A and L216A on stimulated Gi1 activation (MRGPRX2 mutants [2]): impairs | effect of I135A mutation on stimulated Gq activation (MRGPRX2 mutants [3]): greatly reduced | effect of F170A mutation on agonist stimulated Gq activation (MRGPRX2 mutants [10]): reduced the potency | effect of W243A mutation on agonist stimulated Gq activation (MRGPRX2 mutants [11]): abolished the activity
